Test results: paper PMC8897208 (Acta Pharmaceutica Sinica. B, 2021)

Columns and labels:
Format in all cases: biochemical
HDAC2 = HDAC2 (Homo sapiens, UniProt Q92769); assay: HDACs selectivity assay
Summary of the method: (§1)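 Enzyme selectivity panel was run by an outside contract lab to its standard assay protocols. IC50 values came from dose–response fitting of the data points. Each experiment was done independently at least three times.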

HDAC3 = HDAC3 (Homo sapiens, UniProt O15379); assay: HDACs selectivity assay
Chain of HDAC3 (O15379 whole entry): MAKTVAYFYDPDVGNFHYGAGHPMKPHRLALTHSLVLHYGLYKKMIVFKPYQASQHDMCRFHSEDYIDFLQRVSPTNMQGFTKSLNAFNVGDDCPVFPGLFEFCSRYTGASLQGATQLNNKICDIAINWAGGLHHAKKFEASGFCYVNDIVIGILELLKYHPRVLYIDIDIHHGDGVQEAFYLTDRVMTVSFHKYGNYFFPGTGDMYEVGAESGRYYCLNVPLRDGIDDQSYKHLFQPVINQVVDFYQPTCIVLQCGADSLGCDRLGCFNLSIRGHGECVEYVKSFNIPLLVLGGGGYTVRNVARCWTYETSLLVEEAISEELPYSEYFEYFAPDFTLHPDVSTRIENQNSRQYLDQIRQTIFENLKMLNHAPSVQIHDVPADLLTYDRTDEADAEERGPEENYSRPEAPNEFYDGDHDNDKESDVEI
Chain of HDAC3 (Q9Y618 395-489 partner limits assumed): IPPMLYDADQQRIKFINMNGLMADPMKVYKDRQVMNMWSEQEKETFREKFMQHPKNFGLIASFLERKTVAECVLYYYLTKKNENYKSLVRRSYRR
Summary of the method: as §1

HDAC1 = HDAC1 (Homo sapiens, UniProt Q13547); assay: HDACs selectivity assay
Chain of HDAC1 (Q13547 whole entry): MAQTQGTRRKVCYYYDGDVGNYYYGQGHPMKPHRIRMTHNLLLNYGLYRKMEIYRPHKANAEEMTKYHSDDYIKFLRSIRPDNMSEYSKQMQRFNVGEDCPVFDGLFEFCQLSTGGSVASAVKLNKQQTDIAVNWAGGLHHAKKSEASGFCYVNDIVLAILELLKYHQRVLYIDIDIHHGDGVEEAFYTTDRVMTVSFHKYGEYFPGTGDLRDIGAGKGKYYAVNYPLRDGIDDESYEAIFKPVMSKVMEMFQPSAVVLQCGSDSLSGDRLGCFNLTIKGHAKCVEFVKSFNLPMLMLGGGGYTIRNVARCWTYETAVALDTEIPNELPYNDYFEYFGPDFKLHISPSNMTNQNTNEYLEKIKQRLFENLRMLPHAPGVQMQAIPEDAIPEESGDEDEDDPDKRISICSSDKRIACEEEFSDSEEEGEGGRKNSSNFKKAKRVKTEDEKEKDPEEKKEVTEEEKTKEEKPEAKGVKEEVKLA
Summary of the method: as §1

HDAC10 = molecular target: T1, HDAC10 (Homo sapiens, UniProt Q969S8); assay: HDACs selectivity assay
T1 sequence (Q969S8 1-669): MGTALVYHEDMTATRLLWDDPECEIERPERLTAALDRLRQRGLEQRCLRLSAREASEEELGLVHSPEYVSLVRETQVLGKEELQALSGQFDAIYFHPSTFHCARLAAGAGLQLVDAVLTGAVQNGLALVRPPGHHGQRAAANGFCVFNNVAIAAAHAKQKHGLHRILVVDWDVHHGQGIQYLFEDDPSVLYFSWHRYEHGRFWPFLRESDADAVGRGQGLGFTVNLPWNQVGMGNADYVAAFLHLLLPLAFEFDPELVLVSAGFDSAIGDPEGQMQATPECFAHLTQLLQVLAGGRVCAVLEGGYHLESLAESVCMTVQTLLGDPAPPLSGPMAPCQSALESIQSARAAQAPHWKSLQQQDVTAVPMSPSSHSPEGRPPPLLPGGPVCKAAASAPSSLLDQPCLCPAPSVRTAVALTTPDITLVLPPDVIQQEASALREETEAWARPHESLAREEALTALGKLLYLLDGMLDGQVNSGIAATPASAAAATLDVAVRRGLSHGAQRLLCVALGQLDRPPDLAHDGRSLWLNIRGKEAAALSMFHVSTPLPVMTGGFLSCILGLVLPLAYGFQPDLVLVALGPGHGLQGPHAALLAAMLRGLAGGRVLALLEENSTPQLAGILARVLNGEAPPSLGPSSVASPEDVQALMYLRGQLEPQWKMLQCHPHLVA
Summary of the method: as §1

SIRT6 = SIRT6 (Homo sapiens, UniProt Q8N6T7); assay: Enzymatic kinetic assays by HPLC; conditions: for kcat (Ac-RHKK-Ac-AMC): varied Ac-RHKK-Ac-AMC, HPLC
Chain of SIRT6 (Q8N6T7 whole entry): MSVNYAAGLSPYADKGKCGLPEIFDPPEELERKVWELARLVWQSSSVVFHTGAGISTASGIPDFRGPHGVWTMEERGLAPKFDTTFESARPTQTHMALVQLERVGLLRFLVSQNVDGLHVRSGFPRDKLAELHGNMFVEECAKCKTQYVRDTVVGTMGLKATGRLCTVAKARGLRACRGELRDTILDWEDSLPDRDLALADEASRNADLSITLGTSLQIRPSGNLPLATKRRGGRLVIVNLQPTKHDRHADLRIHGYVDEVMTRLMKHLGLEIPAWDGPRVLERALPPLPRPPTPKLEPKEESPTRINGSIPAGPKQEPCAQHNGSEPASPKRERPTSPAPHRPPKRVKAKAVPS

HDAC7 = molecular target: T2, HDAC7 (Homo sapiens, UniProt Q8WUI4); assay: HDACs selectivity assay
T2 sequence (Q8WUI4 1-952): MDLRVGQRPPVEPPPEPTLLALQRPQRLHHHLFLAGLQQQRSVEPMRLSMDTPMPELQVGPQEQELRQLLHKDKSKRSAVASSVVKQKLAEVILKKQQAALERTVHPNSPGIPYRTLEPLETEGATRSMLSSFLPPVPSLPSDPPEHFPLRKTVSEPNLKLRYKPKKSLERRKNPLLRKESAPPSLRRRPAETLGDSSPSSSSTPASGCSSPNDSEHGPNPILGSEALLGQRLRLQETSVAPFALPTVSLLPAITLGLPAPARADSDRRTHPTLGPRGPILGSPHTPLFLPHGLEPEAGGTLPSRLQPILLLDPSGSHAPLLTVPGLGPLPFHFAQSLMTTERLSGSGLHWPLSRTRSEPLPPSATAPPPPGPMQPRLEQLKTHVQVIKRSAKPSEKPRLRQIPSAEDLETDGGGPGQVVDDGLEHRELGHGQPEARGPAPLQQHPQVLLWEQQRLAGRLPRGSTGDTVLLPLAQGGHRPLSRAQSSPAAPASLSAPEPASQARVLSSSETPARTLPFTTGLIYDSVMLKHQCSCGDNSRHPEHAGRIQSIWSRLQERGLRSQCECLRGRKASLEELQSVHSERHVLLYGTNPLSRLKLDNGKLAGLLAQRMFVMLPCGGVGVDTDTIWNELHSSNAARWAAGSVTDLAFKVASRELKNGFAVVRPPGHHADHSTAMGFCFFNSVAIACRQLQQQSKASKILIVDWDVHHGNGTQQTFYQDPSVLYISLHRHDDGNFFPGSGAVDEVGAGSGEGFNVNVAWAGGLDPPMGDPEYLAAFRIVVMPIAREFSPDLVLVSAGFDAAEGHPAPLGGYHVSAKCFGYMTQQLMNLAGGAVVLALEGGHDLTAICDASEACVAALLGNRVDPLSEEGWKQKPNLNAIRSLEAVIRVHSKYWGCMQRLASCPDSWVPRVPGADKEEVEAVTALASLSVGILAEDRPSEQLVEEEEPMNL
Summary of the method: as §1

Chain of HDAC2 (Q92769 whole entry): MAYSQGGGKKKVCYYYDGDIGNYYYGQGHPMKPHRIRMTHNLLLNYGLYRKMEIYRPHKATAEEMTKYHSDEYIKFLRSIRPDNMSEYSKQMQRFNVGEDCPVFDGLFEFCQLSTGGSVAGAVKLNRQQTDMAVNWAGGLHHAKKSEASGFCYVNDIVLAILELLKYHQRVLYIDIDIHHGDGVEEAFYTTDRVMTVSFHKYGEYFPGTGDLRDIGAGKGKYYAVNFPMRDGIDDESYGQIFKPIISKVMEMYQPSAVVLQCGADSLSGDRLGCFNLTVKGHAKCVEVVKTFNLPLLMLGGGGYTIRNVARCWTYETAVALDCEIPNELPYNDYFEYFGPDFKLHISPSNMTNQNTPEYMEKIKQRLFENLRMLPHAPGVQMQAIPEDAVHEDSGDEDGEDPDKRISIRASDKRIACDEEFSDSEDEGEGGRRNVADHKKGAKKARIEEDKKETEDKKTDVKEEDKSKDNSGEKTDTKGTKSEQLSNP

Structure (SMILES): Nc1nonc1-n1cc(C(=O)N/N=C/c2cc(Cl)cc(C(F)(F)F)c2)nn1 [JYQ-42]
- IC50 (HDAC2): > 100 µM
- IC50 (HDAC3): > 100 µM
- IC50 (HDAC1): > 100 µM
- IC50 (HDAC10): > 100 µM
- inhibition mode (SIRT6; Lineweaver–Burk analysis towards NAD^+ and Ac-RHKK-Ac-AMC): non-competitive inhibitor
- kcat (Ac-RHKK-Ac-AMC) (SIRT6; SIRT6 with 1 μmol/L JYQ-42): 33.65 × 10^−4 S^−1
- kcat (Ac-RHKK-Ac-AMC) (SIRT6; SIRT6 with 3 μmol/L JYQ-42): 22.12 × 10^−4 S^−1
- kcat (Ac-RHKK-Ac-AMC) (SIRT6; SIRT6 with 10 μmol/L JYQ-42): 13.86 × 10^−4 S^−1
- IC50 (HDAC7): > 100 µM
